Data published in ChEMBL document CHEMBL4834433, “Calcitonin gene-related peptide (CGRP) receptor antagonists: Heterocyclic modification of a novel azepinone lead” (Bioorg Med Chem Lett, 2021).
Values after ≈ are worked out from the molar mass of the structure shown.

Assays:
[1] = Microsomal stability in human liver microsomes assessed as parent compound remaining at […] measured after 10 mins; format: ADME; settings: read-out: Stabilty
[2] = Cmax in rat at 10 mg/kg, po; format: ADME, organism-based; set-up: route oral, dose 10 mg/kg; settings: in vivo
Method in brief: (§1)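 Rats received a single 10 mg/kg oral dose in 80% PEG400/10% DMAC/10% Tween 80.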

[3] = biological target: T1, Calcitonin gene-related peptide type 1 receptor (Homo sapiens, UniProt O60894+Q16602); experiment: Antagonist activity against human CGRP receptor in human SK-N-MC cells assessed as inhibition of CGRP-stimulated cAMP production; format: functional, cell-based
T1 sequence (Q16602 whole entry, one chain of several): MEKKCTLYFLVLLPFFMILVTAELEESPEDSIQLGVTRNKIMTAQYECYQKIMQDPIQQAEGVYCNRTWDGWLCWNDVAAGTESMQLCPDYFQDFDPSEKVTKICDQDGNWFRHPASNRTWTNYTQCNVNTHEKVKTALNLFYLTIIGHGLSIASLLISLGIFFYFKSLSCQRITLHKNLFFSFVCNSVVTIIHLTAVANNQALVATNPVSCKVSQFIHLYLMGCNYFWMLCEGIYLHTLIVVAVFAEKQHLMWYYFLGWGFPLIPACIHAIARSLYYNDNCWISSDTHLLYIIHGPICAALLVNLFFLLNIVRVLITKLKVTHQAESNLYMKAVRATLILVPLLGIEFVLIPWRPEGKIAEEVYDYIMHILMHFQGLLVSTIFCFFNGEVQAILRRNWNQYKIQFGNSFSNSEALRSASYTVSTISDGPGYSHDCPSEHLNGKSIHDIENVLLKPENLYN

[4] = Cmax in Cynomolgus monkey at 10 mg/kg, po; format: ADME, organism-based, Macaca fascicularis; set-up: route oral, dose 10 mg/kg; settings: in vivo
Callithrix jacchus [5] = experiment: Antimigraine activity in human CGRPalpha-induced migraine marmoset model assessed as reduction in facial blood flow at 7 mg/kg, sc administered 30 mins after CGRPalpha stimulation measured after 15 to 105 mins by laser doppler method relative to control; format: functional; set-up: scale not given: the % may be the effect or the level left; settings: time 15-105 min
Method in brief: (§2)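 Marmosets were anesthetized. Facial blood flow was raised by iv hαCGRP (10 µg/kg) given at −30, +15, +60 and +105 min relative to sc antagonist dosing at 0 min. Blood flow was read by laser Doppler flowmetry. Inhibition of the CGRP-induced increase was expressed against the predose vehicle control response at −30 min.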

[6] = Microsomal stability in rat microsomes assessed as parent compound remaining at […] measured after 10 mins; format: ADME, Microsome; settings: read-out: Stabilty
[7] = biological target: T1, Calcitonin gene-related peptide type 1 receptor; experiment: Displacement of [125I]CGRP from human CGRP receptor in human SK-N-MC cells measured after 2 hrs by scintillation counting analysis; format: cell-based
[8] = Microsomal stability in monkey microsomes assessed as parent compound remaining at […] measured after 10 mins; format: ADME, Macaca mulatta, Liver, Microsome; settings: rhesus monkey, read-out: Stabilty
[9] = Permeability form apical to basolateral side in human Caco2 cells; format: ADME, cell-based; settings: Caco-2, read-out: permeability
Cytochrome P450 3A4 = Cytochrome P450 3A4 (Homo sapiens, UniProt P08684); experiment: Time dependent inhibition of CYP3A4 (unknown origin) measured after 30 mins; format: ADME
Sequence of Cytochrome P450 3A4 (P08684 whole entry): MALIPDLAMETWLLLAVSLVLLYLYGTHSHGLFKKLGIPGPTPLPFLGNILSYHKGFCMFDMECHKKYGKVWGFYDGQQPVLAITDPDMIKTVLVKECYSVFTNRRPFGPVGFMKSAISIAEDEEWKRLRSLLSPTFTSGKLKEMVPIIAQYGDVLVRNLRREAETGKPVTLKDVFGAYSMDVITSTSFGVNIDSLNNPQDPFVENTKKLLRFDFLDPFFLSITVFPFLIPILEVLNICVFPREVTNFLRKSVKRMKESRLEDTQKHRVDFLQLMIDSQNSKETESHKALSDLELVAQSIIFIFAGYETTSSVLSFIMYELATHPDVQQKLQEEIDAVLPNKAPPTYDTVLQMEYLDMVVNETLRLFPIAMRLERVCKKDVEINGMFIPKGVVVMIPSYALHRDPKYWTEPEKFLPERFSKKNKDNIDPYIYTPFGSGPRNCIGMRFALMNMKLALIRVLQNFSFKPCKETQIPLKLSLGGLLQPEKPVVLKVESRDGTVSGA

[10] = Permeability of compound at pH 5.5 by PAMPA assay; format: ADME; settings: read-out: permeability
Callithrix jacchus [11] = experiment: Antimigraine activity in human CGRPalpha-induced migraine marmoset model assessed as reduction in facial blood flow at 7 mg/kg, sc administered 30 mins after CGRPalpha stimulation measured after 15 mins by laser doppler method relative to control; format: functional; set-up: scale not given: the % may be the effect or the level left; settings: 0.25 h; method in brief: as §2
[12] = Permeability form basolateral to apical side in human Caco2 cells; format: ADME, cell-based; settings: Caco-2, read-out: permeability
Callithrix jacchus [13] = experiment: Antimigraine activity in human CGRPalpha-induced migraine marmoset model assessed as reduction in facial blood flow at 7 mg/kg, sc administered 30 mins after CGRPalpha stimulation measured after 60 mins by laser doppler method relative to control; format: functional; set-up: scale not given: the % may be the effect or the level left; settings: 1 h; method in brief: as §2
[14] = Permeability of compound at pH 7.4 by PAMPA assay; format: ADME; settings: read-out: permeability
[15] = Total plasma concentration in human CGRPalpha-induced migraine marmoset model at 7 mg/kg, sc measured after 15 to 105 mins; format: ADME, organism-based, Callithrix jacchus; settings: in vivo, time 15-105 min
Method in brief: (§3)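 In anesthetized marmosets given the antagonist sc at 0 min and iv hαCGRP (10 µg/kg) at −30, +15, +60 and +105 min, total plasma levels were taken at the 15, 60 and 105 min postdose test times.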

[16] = Solubility in phosphate buffer at pH 7 using amorphous form of sample; format: physicochemical
Method in brief: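 Solubility of the amorphous solid was measured in 50 mM phosphate buffer, pH 7.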

[17] = Fraction unbound in plasma of human CGRPalpha-induced migraine marmoset model at 7 mg/kg, sc measured after 15 to 105 mins; format: ADME, organism-based, Callithrix jacchus; settings: time 15-105 min
Callithrix jacchus [18] = experiment: Antimigraine activity in human CGRPalpha-induced migraine marmoset model assessed as reduction in facial blood flow at 7 mg/kg, sc administered 30 mins after CGRPalpha stimulation measured after 105 mins by laser doppler method relative to control; format: functional; set-up: scale not given: the % may be the effect or the level left; settings: 1.75 h; method in brief: as §2
[19] = Total plasma concentration in human CGRPalpha-induced migraine marmoset model at 3 mg/kg, sc measured after 15 to 105 mins; format: ADME, organism-based, Callithrix jacchus; settings: in vivo, time 15-105 min; method in brief: as §3
Callithrix jacchus [20] = experiment: Antimigraine activity in human CGRPalpha-induced migraine marmoset model assessed as reduction in facial blood flow at 3 mg/kg, sc administered 30 mins after CGRPalpha stimulation measured after 15 to 105 mins by laser doppler method relative to control; format: functional; set-up: scale not given: the % may be the effect or the level left; settings: time 15-105 min; method in brief: as §2
[21] = Oral bioavailability in rat at 10 mg/kg; format: ADME, organism-based; settings: in vivo; method in brief: as §1

| SMILES | remaining at 10 min [1] | Cmax [2] | remaining at 10 min [6] | Ki [7] | remaining at 10 min [8] | also measured |
| --- | --- | --- | --- | --- | --- | --- |
| CCn1c(=O)[nH]c2c(Cl)cc3c(c21)CN(CC(F)(F)F)C(=O)[C@H](CC(=O)N1CCC(N2CCc4ccccc4NC2=O)CC1)C3 | 44% | 230 nM | 22% | 0.014 nM | 59% | IC50 [3]: 0.09 nM; Cmax [4]: 230 nM; Activity (Callithrix jacchus [5]): 67% |
| O=C(C[C@@H]1Cc2cc(Cl)c3c(c2CN(CC(F)(F)F)C1=O)C(F)(F)C(=O)N3)N1CCC(n2c(=O)[nH]c3ncccc32)CC1 | 91% | 4 nM | 82% | 0.13 nM | 28% | Papp A→B [9]: < 1.5 ×10⁻⁶ cm/s; IC50 (Cytochrome P450 3A4): > 40000 nM; Papp [10]: 9.9 ×10⁻⁶ cm/s; Activity (Callithrix jacchus [11]): 47%; Papp B→A [12]: 25.7 ×10⁻⁶ cm/s; Activity (Callithrix jacchus [13]): 48%; Papp [14]: 8.7 ×10⁻⁶ cm/s; concentration [15]: 140 nM; solubility [16]: 15 µg/mL (≈ 23.9 µM); fraction unbound [17]: 0.054; Activity (Callithrix jacchus [18]): 56% |
| Cn1c(=O)[nH]c2c(Cl)cc3c(c21)CN(CC(F)(F)F)C(=O)[C@H](CC(=O)N1CCC(N2CCc4ncccc4NC2=O)CC1)C3 | 73% | 11 nM | 56% | 0.043 nM | 100% |  |
| O=C(C[C@@H]1Cc2cc(Cl)c3[nH]c(=O)n(CC(F)(F)F)c3c2CN(CC(F)(F)F)C1=O)N1CCC(n2c(=O)[nH]c3ncccc32)CC1 | 90% | 3 nM | 90% | 0.026 nM | 41% | Papp A→B [9]: < 1.5 ×10⁻⁶ cm/s; Papp [10]: 2.8 ×10⁻⁶ cm/s; Papp B→A [12]: 16.5 ×10⁻⁶ cm/s; Papp [14]: 2.3 ×10⁻⁶ cm/s; solubility [16]: < 1 µg/mL |
| O=C(C[C@@H]1Cc2cc(Cl)c3[nH]nnc3c2CN(CC(F)(F)F)C1=O)N1CCC(n2c(=O)[nH]c3ncccc32)CC1 | 62% |  | 90% | 0.44 nM | 64% |  |
| O=C(C[C@@H]1Cc2cc(Cl)c3[nH]ccc3c2CN(CC(F)(F)F)C1=O)N1CCC(N2CCc3ccccc3NC2=O)CC1 | 0.9% |  | 0.8% | 0.85 nM | 1.6% |  |
| O=C(C[C@@H]1Cc2cc(Cl)c3[nH]ncc3c2CN(CC(F)(F)F)C1=O)N1CCC(N2CCc3ccccc3NC2=O)CC1 |  |  |  | 0.046 nM |  | IC50 (Cytochrome P450 3A4): 100 nM |
| N#Cc1c[nH]c2c(Cl)cc3c(c12)CN(CC(F)(F)F)C(=O)[C@H](CC(=O)N1CCC(n2c(=O)[nH]c4ncccc42)CC1)C3 | 40% |  | 40% | 0.06 nM | 7% |  |
| NC(=O)c1c[nH]c2c(Cl)cc3c(c12)CN(CC(F)(F)F)C(=O)[C@H](CC(=O)N1CCC(n2c(=O)[nH]c4ncccc42)CC1)C3 | 80% |  | 80% | 0.4 nM | 70% |  |
| Cn1c(=O)[nH]c2c(Cl)cc3c(c21)CN(CC(F)(F)F)C(=O)[C@H](CC(=O)N1CCC(N2CCc4ccccc4NC2=O)CC1)C3 | 36% | 96 nM | 35% | 0.015 nM | 75% | Papp A→B [9]: < 1.5 ×10⁻⁶ cm/s; IC50 (Cytochrome P450 3A4): 8100 nM; Activity (Callithrix jacchus [11]): 57%; concentration [19]: 40 nM; Papp B→A [12]: 19.6 ×10⁻⁶ cm/s; Activity (Callithrix jacchus [20]): 79%; Activity (Callithrix jacchus [13]): 87%; IC50 [3]: 0.06 nM; Papp [14]: 19.2 ×10⁻⁶ cm/s; concentration [15]: 170 nM; solubility [16]: < 1 µg/mL; fraction unbound [17]: 0.023; Cmax [4]: 35 nM; Activity (Callithrix jacchus [18]): 85%; bioavailability [21]: 1% |
| N#Cc1c[nH]c2c(Cl)cc3c(c12)CN(CC(F)(F)F)C(=O)[C@H](CC(=O)N1CCC(N2CCc4ccccc4NC2=O)CC1)C3 | 38% |  | 11% | 0.06 nM | 26% |  |
| O=C(C[C@@H]1Cc2cc(Cl)c3[nH]c(=O)oc3c2CN(CC(F)(F)F)C1=O)N1CCC(n2c(=O)[nH]c3ncccc32)CC1 | 49% | 36 nM | 64% | 0.12 nM | 63% |  |
| O=C(C[C@@H]1Cc2cc(Cl)c3c(c2CN(CC(F)(F)F)C1=O)C(F)(F)C(=O)N3)N1CCC(N2CCc3ccccc3NC2=O)CC1 | 22% | 480 nM | 35% | 0.069 nM | 8.1% |  |
| O=C(C[C@@H]1Cc2cc(Cl)c3[nH]c(=O)[nH]c3c2CN(CC(F)(F)F)C1=O)N1CCC(N2CCc3ccccc3NC2=O)CC1 | 60% | 3 nM | 41% | 0.019 nM | 71% |  |
| O=C(C[C@@H]1Cc2cc(Cl)c3[nH]c(=O)n(CC(F)(F)F)c3c2CN(CC(F)(F)F)C1=O)N1CCC(N2CCc3ccccc3NC2=O)CC1 | 58% | 270 nM | 54% | 0.02 nM | 87% | Papp A→B [9]: < 1.5 ×10⁻⁶ cm/s; IC50 (Cytochrome P450 3A4): 8400 nM; Papp [10]: 51.3 ×10⁻⁶ cm/s; Activity (Callithrix jacchus [11]): 26%; Papp B→A [12]: 2.4 ×10⁻⁶ cm/s; Activity (Callithrix jacchus [13]): 65%; IC50 [3]: 0.12 nM; concentration [15]: 80 nM; solubility [16]: < 1 µg/mL; fraction unbound [17]: 0.009; Cmax [4]: 87 nM; Activity (Callithrix jacchus [18]): 84% |
| O=C(C[C@@H]1Cc2cc(Cl)c3[nH]cnc3c2CN(CC(F)(F)F)C1=O)N1CCC(N2CCc3ccccc3NC2=O)CC1 | 26% |  | 7% | 0.17 nM | 24% |  |
